# KCNK3 block: human KCNK3 channel inhibition, primary screen | 340,000 compounds, 0.84% hits | CHO-KCNK3 thallium flux, FluxOR fluorescence; active compounds read low | AID 602410 | B-score at 10 µM;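 active = B-score under library mean minus 4 SD, starting fluorescence ratio at most library mean plus 5 SD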;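 note: more negative B-score means stronger inhibition of thallium flux through KCNK3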
# Target sequence (O14649 whole entry, looked up): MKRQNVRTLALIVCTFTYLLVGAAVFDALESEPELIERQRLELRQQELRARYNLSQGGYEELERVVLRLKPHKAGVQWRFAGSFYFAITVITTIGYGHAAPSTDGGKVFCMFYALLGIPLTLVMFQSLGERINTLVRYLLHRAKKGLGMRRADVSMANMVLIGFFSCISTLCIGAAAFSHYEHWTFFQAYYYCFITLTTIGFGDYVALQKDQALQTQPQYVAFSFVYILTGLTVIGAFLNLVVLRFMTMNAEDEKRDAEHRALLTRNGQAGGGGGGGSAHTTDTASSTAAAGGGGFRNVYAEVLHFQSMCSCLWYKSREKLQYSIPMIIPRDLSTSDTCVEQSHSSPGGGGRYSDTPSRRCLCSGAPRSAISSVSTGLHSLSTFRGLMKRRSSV
# KCNQ1 act: human KCNQ1 channel potentiation or activation; P51787; CHO-K1 KCNQ1, thallium flux FluxOR fluorescence; active compounds read high; B-score at 10 µM; 310,000 compounds, 0.35% hits; AID 2648;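 active = fluorescence ratio B-score, a plate-corrected score, at least three library SD, with initial intensity B-score within 5 SD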
#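 Assay system: CHO-K1 cells stably expressing KCNQ1. Medium: assay buffer for compound exposure, DMSO matched across wells. Timing: 37 °C overnight plating, 90-min dark dye load, 20-min compound pretreatment. Signal: kinetic FluxOR fluorescence, 10 s baseline plus 110 s post-stimulus.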
# KCNQ1 inh: human KCNQ1 channel inhibition; AID 2642; B-score at 10 µM; CHO-K1 KCNQ1, FluxOR thallium flux fluorescence; active compounds read high; P51787; 310,000 compounds, 1.3% hits;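 active = compounds whose thallium flux B-score, printed positive for inhibition, exceeds three library SD while starting fluorescence stays within three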;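 note: channel opened by potassium depolarization with thallium stimulus after 20 min compound exposure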
# Cl transport mod: modulates chloride dependent transport by human KCC2 | Q9H2X9 | B-score of Tl+ flux slope (higher = more flux/activation; lower = inhibition) at 10 µM | 190,000 compounds, 2.2% hits | KCC2 cells, thallium flux FluoZin-2 fluorescence;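 active = thallium flux slope and its plate-corrected score both differing from the plate sample mean at a set confidence after two filtering rounds, in either direction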;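 note: slope of fluorescence scaled to starting intensity during 10 to 20 s after thallium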
# KCNK9 inh: human KCNK9 channel inhibition; HEK293 KCNK9, FluxOR thallium flux fluorescence; active compounds read low; B-score at 10 µM; 310,000 compounds, 1.2% hits; AID 488922;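 active = ratio B-score over 3 SD below the library mean, with starting fluorescence within 5 SD of its mean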;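 note: negative B-score means less thallium flux so channel inhibition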
# hERG rescue: hERG (human) protection from proarrhythmic block. Q12809. activation (rescue from dofetilide block), less the hit threshold, % at 10 µM. 310,000 compounds, 0.51% hits. CHO-hERG, FluxOR thallium flux, dofetilide IC70 present;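 active = activation above the mean of controls blocked by dofetilide plus 5 SD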;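 note: thallium influx through hERG after potassium depolarization seen as dye fluorescence rise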
# KCC2 sec1: KCC2 (human) modulation, secondary assay | shares compounds with Cl transport mod | HEK293-KCC2, thallium flux, FluoZin2 fluorescence; active compounds read high | normalised thallium flux (F/F0 slope) at 10 µM | 3,700 compounds, 15% hits | AID 1713;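 active = thallium flux slope above the same plate's solvent-only control mean plus 3 SD; inconclusive = the two replicate wells disagree; inactive = no significant difference from solvent-only control wells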
# KCC2 bumet counter: thallium flux persisting under bumetanide in KCC2 cells, counter-screen secondary assay; shares compounds with Cl transport mod; HEK293-KCC2 + bumetanide/ouabain, thallium flux FluoZin2; active compounds read high; 3,700 compounds, 49% hits; normalized thallium flux at 10 µM;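 active = thallium entry rate above the same plate's blocked-transporter control wells by more than 3 SD; inconclusive = the two repeat wells disagree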;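 note: raw slope of fluorescence over initial fluorescence between 10 and 20 s after thallium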
# KCC2 sec2: KCC2 (human) modulation, second secondary assay; shares compounds with Cl transport mod; HEK293-KCC2, thallium flux FluoZin2 fluorescence; actives lie on both sides; F/F0 rise rate, 10–20 s post-thallium; normalized thallium flux at 10 µM; 3,700 compounds, 23% hits; AID 1715;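 active = thallium flux slope more than 3 SD above or below the plate's solvent-only control mean, mostly below; inconclusive = the two repeat wells disagreed; inactive = no significant shift from solvent-only controls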
# HEK293 Tl flux: acts in parental HEK cells, KCC2 counter-screen; thallium flux rate (normalised fluorescence) at 10 µM; 3,700 compounds, 46% hits; shares compounds with Cl transport mod; HEK293 parental cells, thallium flux FluoZin2, ouabain; baseline-ratio fluorescence slope, 10–20 s after thallium;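 active = thallium flux rate significantly above the same plate's solvent-only control wells, beyond their mean plus 3 SD; inconclusive = the two replicate wells gave conflicting results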
# KCC2 ouabain: confirmation of human KCC2 modulators with ouabain. shares compounds with Cl transport mod. HEK293-KCC2, thallium flux FluoZin2 fluorescence; bidirectional: low = inhibitor, high = activator. raw Tl+ flux slope (below DMSO = inhibition, above = activation) at 10 µM. 3,700 compounds, 48% hits. AID 1717;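 active = thallium flux slope beyond 3 SD from same-plate DMSO control mean in most replicates, usually higher, sometimes lower; inconclusive = repeat tests gave conflicting results; inactive = no significant difference from controls in most replicates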;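 note: slope of initial-normalized fluorescence between seconds 10 and 20 after thallium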
# HEK counter2: parental HEK flux effect, counter-screen 2. AID 1718. shares compounds with Cl transport mod. HEK293 parental, thallium flux FluoZin-2 fluorescence slope. 3,700 compounds, 33% hits. thallium flux slope at 10 µM;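 active = thallium flux slope above the same plate's solvent-control mean plus 3 SD in both duplicate wells; inconclusive = duplicate wells that disagreed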;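 note: run without ouabain in cells lacking the KCC2 cotransporter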
# A number is an active result; - = inactive; ? = inconclusive; . = no result given. Sampled rows, rich in hits. Any-hit rate of the full collection: about 4.1%.
SMILES,KCNK3 block,KCNQ1 act,KCNQ1 inh,Cl transport mod,KCNK9 inh,hERG rescue,KCC2 sec1,KCC2 bumet counter,KCC2 sec2,HEK293 Tl flux,KCC2 ouabain,HEK counter2
N#Cc1c2n(c3c(=S)nc[nH]c13)CCCCC2,-,-,-,5.2,-,-,-,0.014,-,0.014,?,0.014
COC(=O)CN1C(=O)C2(C(C#N)=C(N)Oc3c2c(C)nn3-c2ccccc2)c2ccccc21 (stereo not drawn),-,-,-,3.9,-,-,-,0.0057,-,-,-,-
CN1CCN(C(c2ccc(Br)cc2)c2cc(Cl)c3cccnc3c2O)CC1 (stereo not drawn),-,-,-,.,-,-,.,.,.,.,.,.
O=C(CSc1nnnn1Cc1ccccc1)c1ccccc1,-,-,-,-3.2,-,-,-,-,-,-,?,-
COc1ccccc1CCC(=O)OCC(=O)Nc1cc(C)nn1-c1ccccc1,-,-,-,.,-,-,.,.,.,.,.,.
Cc1cccc(Cn2c(O)c(N=NC(=S)Nc3ccccc3F)c3ccccc32)c1,-,8,-,6.8,-,27,-,0.031,-,?,?,-
CCOc1cccc(/C=N/Nc2nc(N3CCCC3)nc(N3CCCC3)n2)c1O,-,-,-,-4.46,-,-,-,-,-,-,-,0.0112
COc1ccc(-c2nc3ccccc3[nH]2)cc1,-,-,-,-,-,-,.,.,.,.,.,.
CC(Sc1nnnn1-c1ccccc1)C(=O)Nc1ccc(Cl)cn1 (stereo not drawn),-,-,-,-4.4,-,-,-,-,0.026,0.006,0.015,?
CCOCCCNC(=O)c1ccc(-n2c(=S)[nH]c3ccccc3c2=O)cc1,-,-,-,10,-,-,?,0.015,-,0.0093,?,0.01
COc1ccc(C(=O)CC(=O)c2ccccc2O)cc1OC,-,-,-,7.1,-,-,-,0.011,-,0.013,-,-
S=C(c1ccc2c(c1)OCO2)N1CCN(c2cccc(Cl)c2)CC1,-,.,.,.,.,.,.,.,.,.,.,.
CCOC(=O)c1cccc(NC(=O)CSc2nnnn2C)c1,-,-,-,-,-,-,.,.,.,.,.,.
O=C(c1ccco1)N1CCC(c2nc3c(nnn3Cc3ccccc3Cl)c(=O)[nH]2)CC1,-,-,-,.,-,-,.,.,.,.,.,.
Fc1ccc(-n2ncc3c(SCc4cccnc4)ncnc32)cc1,-,-,-,21.3,-,-,-,0.0256,?,0.0292,0.0308,0.0232
COCCNCc1ccccc1[N+](=O)[O-],-,.,.,.,.,.,.,.,.,.,.,.
Cc1ccc(Cn2c(=N)c(C(=O)NCc3ccco3)cc3c(=O)n4ccccc4nc32)cc1,-,-,-,5.69,-,-,-,?,?,0.00548,-,-
O=C(NCc1ccco1)c1nc2c(nnn2Cc2cccc(Cl)c2)c(=O)[nH]1,-,-,-,-4.7,-,-,-,0.00581,?,0.0063,0.0143,-
COC(=O)c1[nH]c2ccc(C)cc2c1NS(=O)(=O)c1ccc(F)c(C)c1,-,-,-,-2.93,-,-,-,?,-,-,-,-
CC(C)OC(=O)CSc1ncnc2c1cnn2Cc1ccccc1,-,-,-,-3.6,-,-,-,-,-,-,-,-
C=CCn1c(C)nnc1SCC(=O)NC1CCCCC1,-,-,-,.,-,-,.,.,.,.,.,.

# Screening data as filed in PubChem BioAssay.
